Usually EC50 stands for the concentration at which the effect is half-maximal. By IC50 is commonly meant the point on the concentration scale where inhibition reaches its midpoint.

Calls of active or inactive are those of the source. The calls are words filed in the database; no cut-off is given here.

Data set [1] has as its system Mus musculus. The data set is described as follows: Antiobesity activity in high fat diet-fed diabetic C57BL/6J Jms Slc mouse model assessed as decrease in serum triglyceride level at 2.6 mg/day administered with food for 4 weeks. It counts as functional. In short, it runs like this: (§1)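 DIO mice were fed HFD for 8 wk, then HFD containing 0.1% w/w compound (about 2.6 mg/day/mouse) for 4 wk. At the end of feeding, mice were deprived of food overnight. Serum total cholesterol, triglyceride and NEFA were then measured. Values are mean ± SEM.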

Data set [2] concerns Mus musculus. The experiment in a line: Antidiabetic activity in high fat diet-fed diabetic C57BL/6J Jms Slc mouse model assessed as normalization of blood glucose level at 2.6 mg/day administered with food for 4 weeks measured 60 mins after last dose by glucose tolerance test. It counts as functional, organism-based. In short, it runs like this:
(§2)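 Mice were male C57BL/6J Jms Slc, 5 wk old after 1 wk acclimatization. They were fed a 45%-fat HFD for 8 wk, then HFD with compound mixed in (1.0 g/kg diet, about 2.6 mg/day/mouse, 78 mg/day/kg) for 4 wk. Each mouse was fasted 6 h from the start of the light cycle and fasting glucose was measured. Glucose 1.0 g/kg was then given i.p., with readings at 60 and 90 min.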

For data set [3], the system named is Mus musculus. The data set is described as follows: Toxicity in high fat diet-fed diabetic C57BL/6J Jms Slc mouse model assessed as change in weight of kidney at 2.6 mg/day administered with food for 4 weeks. It counts as organism-based. The settings on record: in vivo, po, 672 h. In short, it runs like this:
(§3)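 At the end of the 4 wk in-feed dosing (about 2.6 mg/day/mouse in HFD), liver, kidney and lung weights were compared across the lean LFD, HFD control and treated groups.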

The target of data set [4] is T1, Peroxisome proliferator-activated receptor gamma (Homo sapiens, UniProt P37231).
T1 sequence (P37231 whole entry): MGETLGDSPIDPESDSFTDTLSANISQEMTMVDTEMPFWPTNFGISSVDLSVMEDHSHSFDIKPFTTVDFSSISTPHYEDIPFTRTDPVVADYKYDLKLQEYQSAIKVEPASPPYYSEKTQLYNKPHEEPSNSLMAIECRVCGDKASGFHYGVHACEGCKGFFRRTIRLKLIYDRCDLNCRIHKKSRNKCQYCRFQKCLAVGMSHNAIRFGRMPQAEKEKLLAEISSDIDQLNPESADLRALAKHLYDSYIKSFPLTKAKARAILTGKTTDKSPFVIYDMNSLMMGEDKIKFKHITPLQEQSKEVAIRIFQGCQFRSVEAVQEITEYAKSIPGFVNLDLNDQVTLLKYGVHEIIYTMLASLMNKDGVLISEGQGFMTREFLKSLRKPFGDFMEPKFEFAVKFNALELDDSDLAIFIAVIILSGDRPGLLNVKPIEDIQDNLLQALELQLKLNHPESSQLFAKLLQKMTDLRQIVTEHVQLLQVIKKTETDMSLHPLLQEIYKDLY
The experiment in a line: Agonist activity at PPARgamma expressed in HepG2 cells co-expressing PPRE assessed as transcriptional activation after 24 hrs by luciferase reporter gene assay. It counts as functional, cell-based. In short, it runs like this:
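HepG2 cells were transfected with a PPRE-driven luciferase reporter plus CMV-βGal. The basic luciferase reporter without a PPRE site served as the negative control. Compounds were added 6 h after transfection. Cells were lysed 24 h later. Luciferase activity was read on a luminometer and normalized to β-galactosidase for transfection efficiency. Two independent experiments; error as SEM.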
On the technique in general: A reporter such as luciferase makes a cellular process visible.

For data set [5], the target named is T2, Tyrosine-protein phosphatase non-receptor type 1 (Homo sapiens, UniProt P18031).
T2 sequence (P18031 whole entry): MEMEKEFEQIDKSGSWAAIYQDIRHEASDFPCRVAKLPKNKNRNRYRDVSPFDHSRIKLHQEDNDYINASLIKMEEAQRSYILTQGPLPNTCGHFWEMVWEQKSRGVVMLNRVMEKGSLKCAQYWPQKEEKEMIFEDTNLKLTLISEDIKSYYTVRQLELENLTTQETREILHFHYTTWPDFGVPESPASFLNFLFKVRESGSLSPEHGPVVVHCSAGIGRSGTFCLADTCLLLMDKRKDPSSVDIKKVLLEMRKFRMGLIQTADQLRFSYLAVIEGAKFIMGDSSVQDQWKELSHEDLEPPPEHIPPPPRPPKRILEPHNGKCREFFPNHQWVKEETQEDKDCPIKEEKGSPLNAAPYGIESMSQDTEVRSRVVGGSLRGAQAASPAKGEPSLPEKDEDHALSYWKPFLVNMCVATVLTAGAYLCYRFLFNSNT
The data set is described as follows: Inhibition of PTP1B expressed in Escherichia coli assessed as p-nitrophenol release from pNPP substrate preincubated for 10 mins. In short, it runs like this:
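IC50 values against the PTP panel, with enzymes prepared as described in the supplementary material. Values are means ± SD of two or more experiments.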

The nature of data set [6]: Selectivity ratio of IC50 for membrane proximal catalytic domain of LAR-D1 to IC50 for PTP1B.
Data set [7] relates to Mus musculus. The data set is described as follows: Antidiabetic activity in high fat diet-fed diabetic C57BL/6J Jms Slc mouse model assessed as normalization of fasting blood glucose level at 2.6 mg/day administered with food for 4 weeks measured 90 mins after last dose by glucose tolerance test in presence of glucose. It counts as functional, organism-based. In short, it runs like this: as §2

Data set [8] deals with Mus musculus. The experiment in a line: Antiobesity activity in high fat diet-fed diabetic C57BL/6J Jms Slc mouse model assessed as decrease in non-esterified free fatty acid level in serum at 2.6 mg/day administered with food for 4 weeks. It counts as functional. In short, it runs like this: as §1
The subject of data set [9] is Mus musculus. The data set is described as follows: Antidiabetic activity in high fat diet-fed diabetic C57BL/6J Jms Slc mouse model assessed as normalization of fasting blood glucose level measured after 6 hrs of fasting at 2.6 mg/day administered with food for 4 weeks measured 90 mins after last dose by glucose tolerance test. It counts as functional, organism-based. Put shortly:
as §2

In data set [10] the test system is Mus musculus. The data set is described as follows: Antiobesity activity in high fat diet-fed diabetic C57BL/6J Jms Slc mouse model assessed as weight gain/kcal at 2.6 mg/day administered with food for 4 weeks. It counts as functional. Put shortly: (§4)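 DIO male C57BL/6J Jms Slc mice were fed a 45%-fat HFD for 8 wk, then HFD with 0.1% w/w compound in feed (about 2.6 mg/day/mouse) for 4 wk. A 10%-fat LFD lean group ran throughout. Measures were weight gain, feed efficiency (weight gain/kcal ×100), and epididymal and retroperitoneal fat pad weights. n = 8/group; mean ± SEM; one-way ANOVA.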

Data set [11] relates to Mus musculus. The experiment in a line: Antidiabetic activity in high fat diet-fed diabetic C57BL/6J Jms Slc mouse model assessed as normalization of fasting blood glucose level at 2.6 mg/day administered with food for 4 weeks measured 60 mins after last dose by glucose tolerance test in presence of glucose. It counts as functional, organism-based. Put shortly: as §2
For data set [12], the system named is Mus musculus. The experiment in a line: Antiobesity activity in high fat diet-fed diabetic C57BL/6J Jms Slc mouse model assessed as decrease in epididymal fat at 2.6 mg/day administered with food for 4 weeks. It counts as functional. Put shortly:
as §4

The nature of data set [13]: Selectivity ratio of IC50 for yeast PTP1 to IC50 for PTP1B.
The target in data set [14] is T3, Peroxisome proliferator-activated receptor gamma (Homo sapiens) (UniProt P37231).
T3 sequence (whole entry): T1 sequence (P37231 whole entry)
The experiment in a line: Agonist activity at PPARgamma expressed in HepG2 cells co-expressing PPRE assessed as concentration required for maximal activation after 24 hrs by luciferase reporter gene assay. It counts as functional, cell-based.

In data set [15] the target is T4, Tyrosine-protein phosphatase non-receptor type 1 (Homo sapiens) (UniProt P18031).
T4 sequence (whole entry): T2 sequence (P18031 whole entry)
The data set is described as follows: Mixed type inhibition of PTP1B expressed in Escherichia coli.

The test system of data set [16] is Mus musculus. The data set is described as follows: Antiobesity activity in high fat diet-fed diabetic C57BL/6J Jms Slc mouse model assessed as decrease in retroperitoneal fat at 2.6 mg/day administered with food for 4 weeks. It counts as functional. In short, it runs like this:
as §4

For data set [17], the system named is Mus musculus. The experiment in a line: Toxicity in high fat diet-fed diabetic C57BL/6J Jms Slc mouse model assessed as change in weight of liver at 2.6 mg/day administered with food for 4 weeks. It counts as organism-based. The settings on record: in vivo, po, 672 h. In short, it runs like this: as §3

Turning to `Cc1ccc(S(=O)(=O)Oc2cc(OCc3ccc(C(F)(F)F)cc3)c(/C=C3\SC(=O)NC3=O)cc2Br)cc1`, the Activity in data set [1] was 76 mg/dL; in [3] it was “Non-toxic”; in [8] it was 0.2 mM; in [12] it was 1.29 g; in [14], 1.5 µM; in data set [16], 0.43 g. For the same compound, the Activity entry in data set [17] is on record as “Non-toxic”. Besides, the result in [2] was Active. Also, in [4], the EC50 stood at 340 nM. The IC50 in data set [5] came to 1300 nM. The Ratio IC50 in data set [6] and in data set [13] was greater than 10 in each case. The result in data set [7], in [9] and in data set [11] was inactive. Moreover, the feed efficiency in [10] came out at 0.57 g/100 kcal. Besides, the inhibition result in [15] was “Active”.

These data come from ChEMBL document CHEMBL1800016, “Novel thiazolidinedione derivatives with anti-obesity effects: dual action as PTP1B inhibitors and PPAR-γ activators” (Bioorg Med Chem Lett, 2010).
